Reference: ChEMBL document CHEMBL1154908, “Structure-activity relationships studies in a series of N,N-bis(alkanol)amine aryl esters as P-glycoprotein (Pgp) dependent multidrug resistance (MDR) inhibitors” (J Med Chem, 2010)
pIC50: −log10 of the molar value.

Tests used:
[1] = molecular target: T1, ATP-dependent translocase ABCB1 (Homo sapiens, UniProt P08183); test: Inhibition of P-glycoprotein-mediated multidrug resistance in human doxorubicin-resistant K562 cells assessed as drug level causing 50% increase in nuclear concentration of pirarubicin by spectrofluorimetry; format: cell-based; details: read-out: INH
Summary of the method: (§1)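 Pirarubicin uptake was measured in doxorubicin-resistant K562/DOX cells, which overexpress only Pgp, by continuous spectrofluorometry (excitation 480 nm, emission 590 nm) after incubation. R is the fold increase in nuclear pirarubicin with inhibitor, from 0 (no inhibitor) to 1 (equal to sensitive cells). Rmax is the maximal attainable R. Reported concentrations are those giving R = 0.2 or R = 0.5.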

[2] = molecular target: T1, ATP-dependent translocase ABCB1; test: Inhibition of P-glycoprotein-mediated multidrug resistance in human doxorubicin-resistant K562 cells assessed as maximal increase in nuclear concentration of pirarubicin by spectrofluorimetry relative to sensitive K562 cells; format: cell-based; summary of the method: as §1
[3] = test system: K562; test: Growth inhibition in human K562 cells at 3 uM after 72 hrs by MTT assay; format: functional; details: K562, 72 h, read-out: GI
[4] = test system: K562; test: Growth inhibition in doxorubicin-resistant human K562 cells overexpressing Pgp at 1 uM after 72 hrs by MTT assay; format: functional; details: K562, 72 h, read-out: GI
[5] = test system: K562; test: Growth inhibition in human K562 cells at 1 uM after 72 hrs by MTT assay; format: functional; details: K562, 72 h, read-out: GI
[6] = test system: K562; test: Growth inhibition in doxorubicin-resistant human K562 cells overexpressing Pgp at 3 uM after 72 hrs by MTT assay; format: functional; details: K562, 72 h, read-out: GI
[7] = molecular target: T1, ATP-dependent translocase ABCB1; test: Inhibition of P-glycoprotein-mediated multidrug resistance in human doxorubicin-resistant K562 cells assessed as drug level causing 20% increase in nuclear concentration of pirarubicin by spectrofluorimetry; format: cell-based; summary of the method: as §1

T1 sequence (P08183 whole entry): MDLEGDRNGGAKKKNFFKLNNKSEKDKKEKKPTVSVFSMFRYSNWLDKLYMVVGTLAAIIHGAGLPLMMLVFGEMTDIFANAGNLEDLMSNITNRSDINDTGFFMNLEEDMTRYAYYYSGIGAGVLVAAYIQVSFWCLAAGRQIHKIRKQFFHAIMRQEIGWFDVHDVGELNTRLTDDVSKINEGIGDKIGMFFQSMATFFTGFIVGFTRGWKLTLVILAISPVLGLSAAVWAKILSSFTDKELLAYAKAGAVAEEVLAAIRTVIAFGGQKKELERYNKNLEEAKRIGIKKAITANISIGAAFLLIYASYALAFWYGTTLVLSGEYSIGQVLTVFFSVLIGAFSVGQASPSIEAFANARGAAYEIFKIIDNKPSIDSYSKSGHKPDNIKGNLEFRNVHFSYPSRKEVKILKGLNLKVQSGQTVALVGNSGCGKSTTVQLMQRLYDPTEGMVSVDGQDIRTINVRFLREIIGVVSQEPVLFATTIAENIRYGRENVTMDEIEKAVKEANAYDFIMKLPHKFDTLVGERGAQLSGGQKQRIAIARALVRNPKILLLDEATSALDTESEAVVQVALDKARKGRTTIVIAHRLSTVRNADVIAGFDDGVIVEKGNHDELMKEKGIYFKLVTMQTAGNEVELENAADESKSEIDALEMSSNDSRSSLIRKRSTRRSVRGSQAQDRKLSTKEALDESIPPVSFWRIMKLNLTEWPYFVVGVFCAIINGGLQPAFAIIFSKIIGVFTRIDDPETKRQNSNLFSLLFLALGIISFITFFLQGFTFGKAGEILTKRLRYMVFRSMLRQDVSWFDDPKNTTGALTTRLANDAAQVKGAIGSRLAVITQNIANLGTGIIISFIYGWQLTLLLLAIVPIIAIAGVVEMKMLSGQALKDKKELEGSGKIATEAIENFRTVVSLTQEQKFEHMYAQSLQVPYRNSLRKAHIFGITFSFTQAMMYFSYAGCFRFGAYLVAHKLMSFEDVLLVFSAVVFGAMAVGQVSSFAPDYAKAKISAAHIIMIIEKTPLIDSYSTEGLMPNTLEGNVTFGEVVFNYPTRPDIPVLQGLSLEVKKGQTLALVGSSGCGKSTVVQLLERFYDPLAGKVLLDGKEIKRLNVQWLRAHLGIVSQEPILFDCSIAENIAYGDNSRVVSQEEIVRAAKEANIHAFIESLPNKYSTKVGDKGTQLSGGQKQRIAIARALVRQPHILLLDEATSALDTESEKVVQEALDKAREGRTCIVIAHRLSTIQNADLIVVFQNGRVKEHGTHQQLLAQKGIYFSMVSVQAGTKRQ

COc1cc(/C=C/C(=O)OCCCNCCCOC(=O)/C=C/c2c3ccccc3cc3ccccc23)cc(OC)c1OC
pIC50 [1]: 6.10
fold change (FC) [2]: 0.92

COc1cc(/C=C/C(=O)OCCCN(C)CCCOC(=O)/C=C/c2c3ccccc3cc3ccccc23)cc(OC)c1OC
pIC50 [1]: 6.60
fold change (FC) [2]: 0.93

COc1cc(/C=C/C(=O)OCCCN(C)CCCOC(=O)C=C(c2ccccc2)c2ccccc2)cc(OC)c1OC
pIC50 [1]: 6.80
inhibition of growth at 3 µM [3]: 20%
inhibition of growth at 1 µM [4]: ≤ 10%
inhibition of growth at 1 µM [5]: 20%
inhibition of growth at 3 µM [6]: 20%
fold change (FC) [2]: 0.66

COc1cc(/C=C/C(=O)OCCCN(C)CCCOC(=O)/C=C/c2ccc(-c3ccccc3)cc2)cc(OC)c1OC
pIC50 [1]: 6.62
inhibition of growth at 3 µM [3]: ≤ 10%
inhibition of growth at 1 µM [4]: ≤ 10%
inhibition of growth at 1 µM [5]: ≤ 10%
inhibition of growth at 3 µM [6]: ≤ 10%
fold change (FC) [2]: 0.85

COc1ccc(C(C(=O)OCCCN(C)CCCOC(=O)/C=C/c2cc(OC)c(OC)c(OC)c2)c2ccc(OC)cc2)cc1
pIC50 [1]: 7.10
inhibition of growth at 3 µM [3]: ≤ 10%
inhibition of growth at 1 µM [4]: ≤ 10%
inhibition of growth at 1 µM [5]: ≤ 10%
inhibition of growth at 3 µM [6]: ≤ 10%
fold change (FC) [2]: 0.79

COc1cc(/C=C/C(=O)OCCCN(C)CCCOC(=O)CN2C(=O)C3C4c5ccccc5C(c5ccccc54)C3C2=O)cc(OC)c1OC (centres undefined)
pIC50 [1]: 6.64
fold change (FC) [2]: 0.73

COc1cc(/C=C/C(=O)OCCCN(C)CCCOC(=O)CCN2C(=O)C3C4c5ccccc5C(c5ccccc54)C3C2=O)cc(OC)c1OC (centres undefined)
pIC50 [1]: 6.41
fold change (FC) [2]: 0.63

COc1cc2c(cc1OC)CN(CCC(=O)OCCCN(C)CCCOC(=O)/C=C/c1cc(OC)c(OC)c(OC)c1)CC2
pIC50 [1]: 5.43
fold change (FC) [2]: 0.63

COc1cc(/C=C/C(=O)OCCCCCN(C)CCCCCOC(=O)C=C(c2ccccc2)c2ccccc2)cc(OC)c1OC
INH [7]: 0.5 µM
fold change (FC) [2]: 0.28

COc1cc(/C=C/C(=O)OCCCCCN(C)CCCCCOC(=O)/C=C/c2ccc(-c3ccccc3)cc2)cc(OC)c1OC
INH [7]: 0.36 µM
fold change (FC) [2]: 0.4

COc1ccc(C(C(=O)OCCCCCN(C)CCCCCOC(=O)/C=C/c2cc(OC)c(OC)c(OC)c2)c2ccc(OC)cc2)cc1
pIC50 [1]: 6.40
fold change (FC) [2]: 0.5

COc1ccc(/C=C/C(=O)OCCCCCN(C)CCCCCOC(=O)c2cc(OC)c(OC)c(OC)c2)cc1OC
pIC50 [1]: 6.19
fold change (FC) [2]: 0.7

COc1ccc(/C=C/C(=O)OCCCCCN(C)CCCCCOC(=O)c2c3ccccc3cc3ccccc23)cc1OC
pIC50 [1]: 6.77
inhibition of growth at 3 µM [3]: ≤ 10%
inhibition of growth at 1 µM [4]: ≤ 10%
inhibition of growth at 1 µM [5]: ≤ 10%
inhibition of growth at 3 µM [6]: ≤ 10%
fold change (FC) [2]: 1

COc1cc(/C=C/C(=O)OCCCN(C)CCCOC(=O)c2ccc(-c3ccccc3)cc2)cc(OC)c1OC
pIC50 [1]: 6.66
fold change (FC) [2]: 0.77

COc1ccc(/C=C/C(=O)OCCCN(C)CCCOC(=O)/C=C/c2cc(OC)c(OC)c(OC)c2)cc1OC
INH [7]: 1.4 µM
fold change (FC) [2]: 0.5

COc1ccc(C(C#N)(CCCNCc2c3ccccc3cc3ccccc23)C(C)C)cc1OC (centres undefined)
pIC50 [1]: 7.30
fold change (FC) [2]: 0.7

COc1ccc(/C=C/C(=O)OCCCN(C)CCCOC(=O)c2c3ccccc3cc3ccccc23)cc1OC
pIC50 [1]: 6.72
fold change (FC) [2]: 0.57

COc1ccc(/C=C/C(=O)OCCCN(C)CCCOC(=O)c2c3ccccc3c(Cl)c3ccccc23)cc1OC
pIC50 [1]: 6.39
fold change (FC) [2]: 0.98

COc1cc(/C=C/C(=O)OCCCN(C)CCCOC(=O)C(c2ccccc2)c2ccccc2)cc(OC)c1OC
pIC50 [1]: 6.59
inhibition of growth at 3 µM [3]: ≤ 10%
inhibition of growth at 1 µM [4]: ≤ 10%
inhibition of growth at 1 µM [5]: ≤ 10%
inhibition of growth at 3 µM [6]: ≤ 10%
fold change (FC) [2]: 0.77

COc1ccc(/C=C/C(=O)OCCCN(C)CCCOC(=O)c2cc(OC)c(OC)c(OC)c2)cc1OC
INH [7]: 0.7 µM
fold change (FC) [2]: 0.34

COc1ccc(CCN(C)CCCC(C#N)(c2ccc(OC)c(OC)c2)C(C)C)cc1OC (centres undefined) [VERAPAMIL]
inhibition of growth at 3 µM [3]: ≤ 10%
inhibition of growth at 1 µM [4]: ≤ 10%
inhibition of growth at 1 µM [5]: ≤ 10%
inhibition of growth at 3 µM [6]: ≤ 10%
